According to ChEMBL document CHEMBL4480454, “Parvifoline Derivatives as Tubulin Polymerization Inhibitors” (J Nat Prod, 2019):
Calls of active or inactive are those of the source. No cut-off for these calls is given here.

How the values were obtained:
Sus scrofa [1] = species on record: Sus scrofa; assay: Inhibition of porcine brain tubulin alpha/beta polymerization at 50 uM measured every minute for 60 mins relative to colchicine
Outline: (§1)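 Turbidity assay with porcine brain α,β-tubulin (97%), final 2 mg/mL, in pH 6.9 buffer of 80.0 mM PIPES sesquisodium, 2.0 mM MgCl2, 0.5 mM EGTA and 1.0 mM GTP. Tubulin added at 0 °C to compound in DMSO, then A450 read every minute for 60 min at 37 °C. Time-zero reading subtracted. […] Triplicate; ANOVA with Tukey test.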

Sus scrofa [2] = species on record: Sus scrofa; assay: Inhibition of porcine brain tubulin alpha/beta polymerization at 10 uM measured every minute for 90 mins relative to colchicine
Sus scrofa [3] = species on record: Sus scrofa; assay: Inhibition of porcine brain tubulin alpha/beta polymerization at 10 uM measured every minute for 60 mins relative to colchicine; outline: as §1
Sus scrofa [4] = species on record: Sus scrofa; assay: Inhibition of porcine brain tubulin alpha/beta polymerization at 50 uM measured every minute for 90 mins relative to colchicine
HeLa = assay: Cytotoxicity against human HeLa cells assessed as reduction in cell viability after 72 hrs by SRB assay; type: functional, cell-based
HCT-116 = assay: Cytotoxicity against human HCT116 cells assessed as reduction in cell viability after 72 hrs by SRB assay; type: functional, cell-based; conditions: HCT-116, 72 h
Sus scrofa [5] = species on record: Sus scrofa; assay: Competitive inhibition of colchicine binding to porcine brain tubulin alpha/beta polymerization at 10 to 50 uM preincubated for 30 mins followed by 50 uM colchicine addition and measured after 60 mins by fluorescence assay
Outline: (§2)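 Porcine brain α,β-tubulin (97%) in general buffer pH 6.9 (80.0 mM PIPES sesquisodium, 2.0 mM MgCl2, 0.5 mM EGTA), no GTP, final 1 mg/mL, added at 0 °C to compound in DMSO (final 10, 20, 50 μM). […] DMSO control included.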

Sus scrofa [6] = species on record: Sus scrofa; assay: Competitive inhibition of colchicine binding to porcine brain tubulin alpha/beta polymerization at 10 to 50 uM preincubated for 30 mins followed by 5 uM colchicine addition and measured after 60 mins by fluorescence assay; outline: as §2
Sus scrofa [7] = species on record: Sus scrofa; assay: Induction of porcine brain tubulin alpha/beta polymerization at 10 uM measured every minute for 30 mins

SMILES | inhibition (Sus scrofa [1]) | inhibition (Sus scrofa [2]) | inhibition (Sus scrofa [3]) | inhibition (Sus scrofa [4]) | IC50 (HeLa) | IC50 (HCT-116) | inhibition (Sus scrofa [5]) | inhibition (Sus scrofa [6]) | Activity (Sus scrofa [7])
C/C1=C/c2cc(C)c(OC(=O)c3ccccc3)cc2[C@H](C)CCC1 | 86.6% | 35.4% | 38.7% | 106% | – | – | – | – | –
COc1cc2c(c(OC)c1OC)-c1ccc(OC)c(=O)cc1[C@@H](NC(C)=O)CC2 [COLCHICINE] | – | – | – | – | 11 nM | 40 nM | – | – | –
Cc1cc2c(cc1O)[C@H](C)CC[C@@H]1O[C@]1(C)C2 | 33.6% | 46.9% | 48.7% | 44.7% | – | – | Active | inactive | –
C/C1=C/CC[C@@H](C)c2cc(O)c(C)cc2C1 | 54.6% | 51% | 24.4% | 66.7% | – | – | Active | inactive | Active
Cc1cc2c(cc1O)[C@H](C)CCC[C@]1(C)O[C@H]21 | 19.3% | 8.3% | 30.3% | 36.9% | – | – | – | – | –
Cc1cc2c(cc1OC(=O)c1ccccc1)[C@@]1(C)CCC[C@H](C)[C@@H]2O1 | -3.4% | 2.1% | 9.2% | -5.7% | – | – | – | – | –
Cc1cc2c(cc1O)[C@@]1(C)CC[C@H](O1)[C@H](C)C2 | 66.3% | 43.7% | 40.2% | 67% | – | – | – | – | –
C/C1=C/c2cc(C)c(O)cc2[C@H](C)CCC1 | – | 58.1% | – | 56.2% | – | – | – | – | –
Cc1cc2c(cc1O)[C@@]1(C)CCC[C@H](C)[C@@H]2O1 | 76.1% | 21.9% | 38.7% | 62.5% | – | – | – | – | –
Cc1cc2c(cc1OC(=O)c1ccccc1)[C@H](C)CCC[C@]1(C)O[C@H]21 | 51.8% | 97.9% | 89.9% | 78.5% | 3300 nM | 5000 nM | inactive | inactive | –
Cc1cc2c(cc1OC(=O)c1ccccc1)[C@@]1(C)CC[C@H](O1)[C@H](C)C2 | 76.9% | – | 26.1% | 46.9% | – | – | – | – | –
C/C1=C/CC[C@@H](C)c2cc(OC(=O)c3ccccc3)c(C)cc2C1 | 46.2% | 56.3% | 11.8% | 58.9% | – | – | – | – | –
Cc1cc2c(cc1OC(=O)c1ccccc1)[C@H](C)CC[C@@H]1O[C@]1(C)C2 | 10.9% | 47.9% | 30.3% | 42.2% | – | – | – | – | –
